Results from different studies.
Compare with care: the assays were run in different laboratories.
Target: Tyrosine-protein kinase Lyn (LYN, Homo sapiens, UniProt P07948)

COc1ncccc1-c1cnn2ccc(N3CCN(C(=O)OC(C)C)CC3)nc12 — remaining binding (binding, competition with immobilised ligand; 1 µM): 79%
Cn1cc(-c2cc(F)cc(N3CCn4c(cc5c4CCCC5)C3=O)c2CO)cc(Nc2ccc(N3CCN(C4COC4)CC3)cn2)c1=O — inhibition (enzyme activity, inhibitor; 0.1 µM): 12%
N#CC1(c2ccccn2)CCN(Cc2cc(C(=O)O)c(=O)n3ccccc23)CC1 — remaining binding (cell-free assay, competition with immobilised ligand; 1 µM): 100%
O=c1[nH]c2ccccc2n1C1CCN(Cc2ccc(-c3[nH]c4cc5ncnc5cc4nc3-c3ccccc3)cc2)CC1 — remaining activity (enzyme activity; 0.5 µM): 102%
O=C(Nc1cccnn1)N1CCN([C@@H]2CCOc3cc(C(F)(F)F)ccc32)CC1 — inhibition (enzyme activity, inhibitor; 20 µM): -4%
Cc1ncc(C)n2nc(/C=C/c3nc(N4CCCC4)cc(N4CCOCC4)n3)nc12 — inhibition (enzyme activity, inhibitor; 10 µM): -13%
Cc1nn(C)cc1-c1nc2c(N3CCN(Cc4ccc(Cl)cc4)CC3)c(Cl)cnc2[nH]1 — remaining binding (binding, competition with immobilised ligand; 1 µM): 86%
Cn1cncc1[C@](O)(COc1ccc(C#N)cc1-c1ccc(OC(F)(F)F)cc1)c1ccc(C#N)cc1 — remaining binding (cell-free assay, competition with immobilised ligand; 1 µM): 90%
CC(C)(C)c1cc(C=C(C#N)C#N)cc(Br)c1O — remaining activity (enzyme activity, inhibitor; 0.5 µM): 74.1%
